We go through 167 variants from the RNAGym collection of RNA variant scans (doi:10.1002/anie.201605470).

B1: Osa-1-4 twister ribozyme (parent)
chain: CCGCCUAACACUGCCAAUGCCGGUCCCAAGCCCGGAUAAAAGUGGAGGGGGCGG

The variants in the data set derive from B1. The experiment in a line: self-cleavage, relative activity (ratio to wild type); higher = more cleavage; co-transcriptional. The method, boiled down: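 Relative activity is the fraction cleaved divided by that of the wild-type ribozyme. The library came from a DNA template for a 54-nucleotide Oryza sativa twister ribozyme, doped at the 48 positions downstream of the cleavage site with 97 % wild-type base and 1 % of each other base. After 2 h of in vitro transcription at 37 °C with co-transcriptional self-cleavage, the RNA was reverse-transcribed with a template-switching oligonucleotide, amplified by PCR and deep-sequenced, and reads with or without upstream sequence gave the cleavage status.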
In the case of G49C U12G, the self-cleavage was found to be 0.06.
For G49C U12C the value was 0.04; for G49C U12A, 0.08; for G50A U43G, 0.15.
As for G50A U43C, the self-cleavage worked out at 0.35.
With G50A U43A, the self-cleavage was found to be 0.38.
In the case of C52A C9U, the self-cleavage was found to be 0.82.
As for C52A C9A, the self-cleavage was 0.55.
As for C52A C9G, the self-cleavage was determined as 0.8.
Consider G49C, for which the self-cleavage stood at 0.07.
G49U: the self-cleavage was found to be 0.23.
Turning to G51U G54A, the self-cleavage worked out at 0.25.
For G51U G54U the value was 0.4.
The result for G51U G54C reads 0.51; that for C52A U37C, 1.02.
Consider C52A U37G, for which the self-cleavage was determined as 1.06.
For C52A U37A the value was 0.9; for G49A U37C, 0.19; for G49A U37G, 0.27.
Consider G49A U37A, for which the self-cleavage stood at 0.13.
For G50U U18C, the self-cleavage is 0.97.
Turning to G50U U18A, the self-cleavage turned out to be 0.89.
The result for G50U U18G reads 0.8.
Consider G49C G50C, for which the self-cleavage came to 0.17.
For G49C G50U, the self-cleavage came out at 0.14.
Regarding G49C G50A, the self-cleavage is 0.2.
As for G50C G51U, the self-cleavage turned out to be 0.32.
For G50C G51C, the self-cleavage was 0.08.
For G50C G51A the value was 0.71.
For G51A U37A, the self-cleavage was 0.39.
In the case of G51A U37G, the self-cleavage was 0.78.
On to G51A U37C, for which the self-cleavage worked out at 0.82.
Regarding C52G G22C, the self-cleavage amounted to 0.09.
In the case of C52G G22U, the self-cleavage was 0.35.
For C52G G22A the value was 0.75; for G49U G51U, 0.12; for G49U G51A, 0.32.
Turning to G49U G51C, the self-cleavage came out at 0.06.
G51U U18C: the self-cleavage worked out at 0.29.
For G51U U18A the value was 0.31; for G51U U18G, 0.35; for G51C U24G, 0.02.
In the case of G51C U24C, the self-cleavage was 0.04.
Turning to G51C U24A, the self-cleavage was 0.04.
As for C52A G34C, the self-cleavage came out at 0.21.
As for C52A G34U, the self-cleavage turned out to be 0.39.
In the case of C52A G34A, the self-cleavage was 0.65.
On to G50C U37G, for which the self-cleavage stood at 1.04.
With G50C U37C, the self-cleavage stood at 1.05.
With G50C U37A, the self-cleavage was found to be 0.78.
For G49A G53U, the self-cleavage turned out to be 0.09.
As to G49U U18C, the self-cleavage turned out to be 0.16.
As for G49U U18A, the self-cleavage was found to be 0.15.
In the case of G49U U18G, the self-cleavage came out at 0.29.
On to G50A U12G, for which the self-cleavage was determined as 0.11.
For G50A U12C the value was 0.37; for G50A U12A, 0.44; for C52G G48U, 0.09.
Consider C52G G48C, for which the self-cleavage was 0.1.
Regarding C52G G48A, the self-cleavage was 0.13.
The result for G50U G54A reads 0.79; that for G50U G54U, 0.52; that for G50U G54C, 0.15.
With C52A G23U, the self-cleavage was found to be 0.09.
With C52A G23C, the self-cleavage turned out to be 0.06.
As for C52A G23A, the self-cleavage was 0.17.
Regarding G50C U12A, the self-cleavage turned out to be 0.35.
Regarding G50C U12G, the self-cleavage worked out at 0.17.
Regarding G50C U12C, the self-cleavage worked out at 0.34.
As to G51A U24G, the self-cleavage amounted to 0.02.
For the variant G51A U24C, the self-cleavage was 0.08.
With G51A U24A, the self-cleavage worked out at 0.08.
Regarding G50U G51A, the self-cleavage was found to be 0.66.
Turning to G50U G51U, the self-cleavage is 0.57.
Regarding G50U G51C, the self-cleavage turned out to be 0.11.
As for G51U, the self-cleavage amounted to 0.44.
With G51A, the self-cleavage is 0.77.
For G51C the value was 0.17.
Regarding G50A U24C, the self-cleavage came out at 0.64.
The result for G50A U24A reads 0.6; that for G50A U24G, 0.02; that for G49U U37A, 0.12.
With G49U U37C, the self-cleavage turned out to be 0.18.
As to G49U U37G, the self-cleavage stood at 0.3.
For G49A U18G the value was 0.29.
With G49A U18A, the self-cleavage amounted to 0.16.
Consider G49A U18C, for which the self-cleavage came out at 0.16.
Take C52G C9U: the self-cleavage was found to be 0.85.
For C52G C9G the value was 0.86; for C52G C9A, 0.57; for C52G G23A, 0.28.
As to C52G G23C, the self-cleavage worked out at 0.09.
As to C52G G23U, the self-cleavage was 0.14.
With G51A G53A, the self-cleavage amounted to 0.64.
With G51A G53U, the self-cleavage was found to be 0.17.
The result for G51A G53C reads 0.06; that for C52G G44A, 0.98; that for C52G G44C, 0.9.
Take C52G G44U: the self-cleavage is 0.9.
The result for C52A G13C reads 0.04; that for C52A G13A, 0.08.
In the case of C52A G13U, the self-cleavage was found to be 0.03.
The result for C52A G51A reads 0.9; that for C52A G51C, 0.43.
The result for C52A G51U reads 0.48; that for C52A G47A, 0.22; that for C52A G47C, 0.1.
Regarding C52A G47U, the self-cleavage stood at 0.21.
Take C52G G35U: the self-cleavage was found to be 0.91.
Regarding C52G G35C, the self-cleavage stood at 0.36.
As for C52G G35A, the self-cleavage is 0.84.
For G50U U43C, the self-cleavage stood at 0.68.
As to G50U U43G, the self-cleavage was determined as 0.71.
In the case of G50U U43A, the self-cleavage was found to be 0.92.
The result for G50A G53C reads 0.32; that for G50A G53A, 0.94; that for G50A G53U, 0.9.
Regarding C52G G34C, the self-cleavage stood at 0.17.
For C52G G34A the value was 0.77; for C52G G34U, 0.42; for G50C U18C, 0.95.
For the variant G50C U18A, the self-cleavage turned out to be 0.95.
Take G50C U18G: the self-cleavage is 0.75.
For C52G G47A the value was 0.28; for C52G G47U, 0.29.
With C52G G47C, the self-cleavage stood at 0.11.
For C52A G35A the value was 0.8; for C52A G35U, 0.81; for C52A G35C, 0.22.
As to G51U G53A, the self-cleavage worked out at 0.19.
For G51U G53U, the self-cleavage was determined as 0.12.
In the case of G51U G53C, the self-cleavage is 0.05.
Take C52G G51C: the self-cleavage worked out at 0.41.
Turning to C52G G51A, the self-cleavage amounted to 0.84.
G51U U43A: the self-cleavage came to 0.13.
Regarding G51U U43G, the self-cleavage is 0.08.
The result for G51U U43C reads 0.11; that for G50C G53U, 0.11; that for G50C G53A, 0.11.
G50C G53C: the self-cleavage came out at 0.06.
Regarding G51C U37G, the self-cleavage worked out at 0.18.
As for G51C U37C, the self-cleavage was determined as 0.14.
For G51C U37A the value was 0.08; for G51C G54U, 0.12; for G51C G54C, 0.34.
The result for G51C G54A reads 0.09.
Turning to G50C U24C, the self-cleavage turned out to be 0.11.
Take G50C U24A: the self-cleavage was 0.08.
As to G50C U24G, the self-cleavage was determined as 0.02.
In the case of G50A G51U, the self-cleavage was found to be 0.16.
The result for G50A G51A reads 0.5; that for G50A G51C, 0.12.
With C52A G53U, the self-cleavage was 0.8.
As for C52A G53A, the self-cleavage came to 0.92.
Take C52A G53C: the self-cleavage amounted to 0.5.
Regarding G51C U43A, the self-cleavage came to 0.06.
As to G51C U43C, the self-cleavage came out at 0.06.
As for G51C U43G, the self-cleavage stood at 0.06.
For G50U U37G the value was 1.04; for G50U U37C, 1.06; for G50U U37A, 0.85.
Regarding G51A U43C, the self-cleavage is 0.2.
Regarding G51A U43G, the self-cleavage turned out to be 0.1.
As for G51A U43A, the self-cleavage amounted to 0.25.
With C52G G50U, the self-cleavage was 0.24.
The result for C52G G50C reads 0.09.
On to C52G G50A, for which the self-cleavage stood at 0.85.
